Experimental data published in paper PMC3201796 (Cell host & microbe, 2011).
≈ marks a conversion by molar mass, not a printed value. Like-named read-outs stand apart in the source and are kept apart here.

Tests used:
Cytostatic activity [1] = type: cell-based; conditions: human, PHKs, non-infected
HSV-2 [2] = assay: HSV-2-infected athymic nude mice; type: in vivo
How it was run: (§1)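 Female NMRI athymic nude or hairless mice (~20 g, ~4 weeks; groups of five) scarified over ~1 cm² lumbosacral area with HSV-1 KOS (5×10^3 PFU) or HSV-2 G (5×10^2). Test compound 1% in 100% DMSO or CAPRISA 004-type gel, topical twice daily for 5 days from 1-2 h post-infection; same vehicle without drug as placebo. Lesions and mortality recorded over one month; Kaplan-Meier survival, log-rank test.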

HSV-2G [3] = assay: Tonsillar tissue coinfected with HSV-2G and HIV-1LAI, HSV-2 DNA release; type: cell-based; conditions: 66 μg/ml; coinfected with HIV-1LAI; n=6
How it was run: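 Human tonsillar tissue blocks sequentially infected with HSV-2 G then HIV-1 LAI; 27 blocks per condition, 9 per well in 3 ml medium. Tenofovir at 66 µg/ml kept throughout culture; untreated donor-matched tissues as control. HSV-2 DNA release into medium measured by quantitative real-time PCR; release pooled from 27 blocks per donor; 6 donors.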

HIV-1 = conditions: 1% vaginal gel, 889 women, CAPRISA 004; ref Abdool Karim et al., 2010; cited from earlier work
HIV-1LAI = assay: Tonsillar tissue coinfected with HSV-2G and HIV-1LAI, p24 release; type: cell-based; conditions: 66 μg/ml
How it was run: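 Tonsil tissue blocks (~2 mm) kept on collagen sponge at the air–liquid interface; 27 blocks per condition (9 per well). Infected with HSV-2 strain G, then HIV-1 LAI. Test compound added 12 h before infection and replenished at each medium change for the whole culture. p24 in medium over 3-day periods measured by bead-based assay. Six donors; means ± SEM.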

HSV-1KOS = assay: Organotypic epithelial raft cultures infected with HSV-1; type: cell-based
[4] = system: HSV-2 (strain NS and RV-124); assay: Virus yield reduction assay; type: cell-based
How it was run: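 HEL monolayers infected with HSV-2 clinical isolates NS or RV-124 at two moi for 2 h at 37 °C, then washed and given test compound in duplicate. At 24, 48 and 72 h, virus released by freeze-thaw and titrated by plaque assay on HEL cells.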

HSV-2 [5] = assay: HSV-2 cytopathicity in primary monocyte/macrophage cultures; type: cell-based; conditions: day 6, M/M
HSV-2 [6] = conditions: 1% vaginal gel, CAPRISA 004; ref Cates, 2010; cited from earlier work
HSV-2 [7] = type: cell-based; conditions: for Virus production (TCID50/ml): M/M
HEL cells = assay: Cytotoxicity by cell morphology; type: cell-based, human
How it was run: (§2)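 Run in non-infected cultures in parallel with the antiviral assay. Cells exposed to test compound and examined microscopically at day 3. MCC is the lowest concentration giving a detectable change in cell morphology.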

HSV-1 = assay: HSV-1-infected athymic nude mice; type: in vivo
How it was run: as §1

[8] = MTT viability assay in epithelial TZM-Bl cells; type: cell-based, human; conditions: up to 1,000 μg/ml; data not shown
How it was run: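 Confluent TZM-Bl epithelial monolayers exposed to a range of test compound concentrations for 3–4 days, then given MTT dye. Viable cells convert it to formazan, measured by optical density.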

Cytostatic activity [9] = type: cell-based; conditions: human, HEL cells, non-infected
PHKs = assay: Cytotoxicity by cell morphology; type: cell-based, human; conditions: non-infected
How it was run: as §2

[10] = in vivo; cited from earlier work
HSV-2G [11] = assay: Organotypic epithelial raft cultures infected with HSV-2; type: cell-based
HSV-1 and HSV-2 = type: cell-based; conditions: Fibroblast, read-out: EC50 values (inhibition of cytopathicity), range
How it was run: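 HEL fibroblasts or primary human keratinocytes (from neonatal foreskin) infected at 100 TCID50 per strain and grown 3 days at 37 °C, 5% CO2, with a range of test compound concentrations. CPE scored visually. […] Means of at least two independent experiments, ± SD.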

HSV-2G, HSV-2MS = assay: Human tonsillar tissue ex vivo infected with HSV-2; type: cell-based; conditions: 66 μg/ml
HSV-2G [12] = assay: Human cervico-vaginal tissue ex vivo infected with HSV-2G; type: cell-based; conditions: 150 μg/ml
HSV-1F = assay: Human tonsillar tissue ex vivo infected with HSV-1; type: cell-based
HSV-2 [13] = type: cell-based; conditions: day 6, M/M
[14] = 1% gel as in CAPRISA 004, topical
[15] = 1% in DMSO, topical, 5 days from day of infection

## C[C@H](Cn1cnc2c(N)ncnc21)OCP(=O)(O)O [Tenofovir, (R)-9-[2-(phosphonylmethoxypropyl)adenine]]
Cytostatic activity [1]
  CC50 at 3 days: > 50 µg/mL
HSV-2 [2]; [14]
  appearance of lesions and death vs placebo gel: delayed the appearance of herpesvirus-related lesions and subsequent death
HSV-2 [2]; [15]
  morbidity and survival: statistically significant suppression of morbidity and prolonged the survival
HSV-2G [3]
  suppression of HSV-2G replication: 96 ± 1%
HIV-1
  reduction of HIV-1 sexual transmission: 39%
HIV-1LAI
  inhibition of HIV-1LAI: inhibited completely
HSV-1KOS; 50 μg/ml
  log10 reduction in virus production: 0.81 log10
HSV-1KOS; 200 μg/ml
  protection of virus-induced cytopathicity: complete CPE protection
HSV-1KOS; 200 μg/ml, 5 days of treatment
  log10 reduction in virus production: 2.6 log10
[4]; HEL cells, any drug concentration
  changes in cell number: no changes in cell number
[4]; HSV-2 RV-124 and NS, two moi, 24, 48, 72 h post-infection, PFU reduction
  EC99 (drug concentration that decreases virus titers by two orders of magnitude): 214 to 390 µg/mL
HSV-2 [5]; 0.04 μg/ml
  Cytopathicity (CPE) (%): 85%
HSV-2 [5]; 0.2 μg/ml
  Cytopathicity (CPE) (%): 80%
HSV-2 [5]; 5 μg/ml
  Cytopathicity (CPE) (%): 60%
HSV-2 [5]; 20 μg/ml
  Cytopathicity (CPE) (%): 5%
HSV-2 [5]; 100 μg/ml
  Cytopathicity (CPE) (%): None
HSV-2 [5]; 500 μg/ml
  Cytopathicity (CPE) (%): None
HSV-2 [6]
  reduction of the risk of acquisition of HSV-2: 51%
HSV-2 [7]; 0.04 μg/ml, day 6
  Virus production (TCID50/ml): 3.2×10^5 TCID50/ml
HSV-2 [7]; 0.2 μg/ml, day 6
  Virus production (TCID50/ml): 3×10^5 TCID50/ml
HSV-2 [7]; 1 μg/ml or 0.2 μg/ml, no significant protective effect
  HSV-2 production: 2.4 to 3.0 × 10^5 TCID50/ml
HSV-2 [7]; 1 μg/ml, day 6
  Virus production (TCID50/ml): 2.4×10^5 TCID50/ml
HSV-2 [7]; 5 μg/ml, day 6
  Virus production (TCID50/ml): 7.2× 10^4 TCID50/ml
HSV-2 [7]; 20 μg/ml, day 6
  Virus production (TCID50/ml): 1.3×10^4 TCID50/ml
HSV-2 [7]; 20 μg/ml, from 3.7 × 10^5 TCID50/ml in untreated
  drop in HSV-2 production: more than one log10
HSV-2 [7]; 100 μg/ml, day 6
  Virus production (TCID50/ml): No virus
HSV-2 [7]; 500 μg/ml, day 6 post infection
  Virus production (TCID50/ml): No virus
HSV-2 [7]; 500 and 100 μg/ml
  HSV-2 replication in M/M: completely suppressed
HEL cells; HEL, non-infected, cell morphology
  Cell toxicity MCC (minimum cytotoxic concentration): >400 µg/mL
HEL cells; highest drug concentrations used (500 μg/ml)
  cytotoxicity as assessed from HEL cell morphology: no signs of tenofovir cytotoxicity
HSV-1; [14]
  appearance of lesions and death vs placebo gel: delayed the appearance of herpesvirus-related lesions and subsequent death
HSV-1; [15]
  morbidity and survival: statistically significant suppression of morbidity and prolonged the survival
[8]
  MTT dye viability testing: did not show measurable toxicity
Cytostatic activity [9]
  CC50 at 3 days: 547 ± 39 µg/mL (≈ 1900 µM)
PHKs
  Cell toxicity MCC (minimum cytotoxic concentration): >200 µg/mL
[10]
  AUC24hr in cervico-vaginal fluid: 18600 µg·h/mL
  level in cervico-vaginal fluid at 24 hr post drug exposure: ~ 100 μg/ml
HSV-2G [11]; 2 μg/ml
  activity against HSV-2 in rafts: inactive
HSV-2G [11]; 50 μg/ml
  log10 reduction in virus production: 1.75 log10
HSV-2G [11]; 200 μg/ml
  protection of virus-induced cytopathicity: complete CPE protection
HSV-2G [11]; 200 μg/ml, 5 days of treatment
  log10 reduction in virus production: 5.4 log10
HSV-2G [11]; 20 and 5 μg/ml
  protection of raft epithelium (histology): partially protective
HSV-1 and HSV-2
  EC50: 103 to 193 µg/mL (≈ 359 to 672 µM)
HSV-2G, HSV-2MS; HSV-2G
  reduction of replication vs donor-matched untreated tissue: 87 ± 12%
HSV-2G, HSV-2MS; HSV-2MS
  reduction of replication vs donor-matched untreated tissue: 91.7 ± 3.2%
HSV-2G [12]
  reduction of HSV-2G replication (averaged over experiments): 78 ± 9%
HSV-2G [12]; untreated 6.6 log10 copies/ml, n=5
  HSV-2G DNA in culture medium: 5.5 log10 copies/mL
HSV-1F; 66 μg/ml, HSV-1F
  reduction of replication vs donor-matched untreated tissue: 99 ± 0.1%
HSV-1F; Human alphaherpesvirus 1, in Homo sapiens, read-out: EC50 for HSV suppression
  EC50: 7 µg/mL (≈ 24.4 µM)
HSV-2 [13]; 0.04 μg/ml
  Virus production (PFU/ml): 8.5×10^4 PFU/ml
HSV-2 [13]; 0.2 μg/ml
  Virus production (PFU/ml): 7.3×10^4 PFU/ml
HSV-2 [13]; 1 μg/ml
  Virus production (PFU/ml): 6.6×10^4 PFU/ml
HSV-2 [13]; 5 μg/ml
  Virus production (PFU/ml): 1.9×10^4 PFU/ml
HSV-2 [13]; 20 μg/ml
  Virus production (PFU/ml): 2.2×10^3 PFU/ml
HSV-2 [13]; 100 μg/ml
  Virus production (PFU/ml): No virus
HSV-2 [13]; 500 μg/ml
  Virus production (PFU/ml): No virus
